# Key:
# Format in all cases: functional
# SNB-19 = assay: Antiproliferative activity against human SNB19 cells after 48 hrs by sulforhodamine B assay; conditions: SNB-19, 48 h
# Summary of the method: (§1)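 Cells grown in RPMI 1640 with 5% FBS and 2 mM L-glutamine, plated at 5000–40,000 cells/well and preincubated 24 h at 37 °C, 5% CO2. Five drug concentrations (10-fold or ½-log dilutions from DMSO stocks) applied for 48 h. TCA-fixed (final 10% adherent, 16% suspension), SRB-stained, A515 read. Growth versus time-zero and control wells gave GI50, TGI, LC50.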
# MCF7 = assay: Antiproliferative activity against human MCF7 cells after 48 hrs by sulforhodamine B assay; conditions: MCF7, 48 h; summary of the method: as §1
# OVCAR-8 = assay: Antiproliferative activity against human OVCAR8 cells after 48 hrs by sulforhodamine B assay; conditions: OVCAR-8, 48 h; summary of the method: as §1
# NCI-H226 = assay: Antiproliferative activity against human NCI-H226 cells after 48 hrs by sulforhodamine B assay; conditions: NCI-H226, 48 h; summary of the method: as §1
# HL-60 = assay: Antiproliferative activity against human HL60 (TB) cells after 48 hrs by sulforhodamine B assay; conditions: HL-60, 48 h
# Summary of the method: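 NCI 60-cell panel protocol: cells in RPMI 1640 with 5% FBS and 2 mM L-glutamine, plated 24 h at 37 °C/5% CO2 before dosing. Compounds dissolved in DMSO and tested at five concentrations (10-fold or ½ log serial dilutions) for 48 h. Suspension cells fixed with 80% TCA (final 16%), SRB stained, absorbance at 515 nm. GI50 derived from time-zero-corrected growth.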
# UACC-257 = assay: Antiproliferative activity against human UACC257 cells after 48 hrs by sulforhodamine B assay; conditions: UACC-257, 48 h
# Summary of the method: (§2)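 Cells in RPMI 1640 with 5% FBS and 2 mM L-glutamine were seeded at 5000–40,000/well according to doubling time and preincubated 24 h at 37 °C in 5% CO2. Time-zero plates were TCA-fixed when drug was added. Five 10-fold or ½-log dilutions from DMSO stocks were added for 48 h. After SRB staining, A515 was read and GI50 derived from [(Ti−Tz)/(C−Tz)]×100 = 50.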
# [1] = Antiproliferative activity against human EKVX cells after 48 hrs by sulforhodamine B assay; summary of the method: as §1
# OVCAR-3 = assay: Antiproliferative activity against human OVCAR3 cells after 48 hrs by sulforhodamine B assay; conditions: OVCAR-3, 48 h; summary of the method: as §1
# NCI-H522 = assay: Antiproliferative activity against human NCI-H522 cells after 48 hrs by sulforhodamine B assay; conditions: NCI-H522, 48 h; summary of the method: as §1
# SF-539 = assay: Antiproliferative activity against human SF539 cells after 48 hrs by sulforhodamine B assay; conditions: SF-539, 48 h; summary of the method: as §1
# OVCAR-4 = assay: Antiproliferative activity against human OVCAR4 cells after 48 hrs by sulforhodamine B assay; conditions: OVCAR-4, 48 h; summary of the method: as §1
# PC-3 = assay: Antiproliferative activity against human PC3 cells after 48 hrs by sulforhodamine B assay; conditions: PC-3, 48 h; summary of the method: as §1
# [2] = Antiproliferative activity against human Hs 578T cells after 48 hrs by sulforhodamine B assay; summary of the method: as §1
# SN12C = assay: Antiproliferative activity against human SN12C cells after 48 hrs by sulforhodamine B assay; summary of the method: as §1
# MDA-MB-468 = assay: Antiproliferative activity against human MDA-MB-468 cells after 48 hrs by sulforhodamine B assay; conditions: MDA-MB-468, 48 h; summary of the method: as §1
# NCI-H23 = assay: Antiproliferative activity against human NCI-H23 cells after 48 hrs by sulforhodamine B assay; conditions: NCI-H23, 48 h; summary of the method: as §1
# K562 = assay: Antiproliferative activity against human K562 cells after 48 hrs by sulforhodamine B assay; conditions: K562, 48 h; summary of the method: as §1
# SF-268 = assay: Antiproliferative activity against human SF268 cells after 48 hrs by sulforhodamine B assay; conditions: SF-268, 48 h; summary of the method: as §1
# LOX IMVI = assay: Antiproliferative activity against human LOXIMVI cells after 48 hrs by sulforhodamine B assay; summary of the method: as §1
# KM12 = assay: Antiproliferative activity against human KM12 cells after 48 hrs by sulforhodamine B assay; conditions: KM12, 48 h; summary of the method: as §1
# A498 = assay: Antiproliferative activity against human A498 cells after 48 hrs by sulforhodamine B assay; conditions: A498, 48 h; summary of the method: as §1
# CAKI-1 = assay: Antiproliferative activity against human CAKI-1 cells after 48 hrs by sulforhodamine B assay; conditions: CAKI-1, 48 h; summary of the method: as §1
# M14 = assay: Antiproliferative activity against human M14 cells after 48 hrs by sulforhodamine B assay; conditions: M14, 48 h; summary of the method: as §1
# NCI-H460 = assay: Antiproliferative activity against human NCI-H460 cells after 48 hrs by sulforhodamine B assay; conditions: NCI-H460, 48 h; summary of the method: as §1
# ACHN = assay: Antiproliferative activity against human ACHN cells after 48 hrs by sulforhodamine B assay; summary of the method: as §1
# U-251 = assay: Antiproliferative activity against human U251 cells after 48 hrs by sulforhodamine B assay; conditions: U-251, 48 h; summary of the method: as §2
# TK-10 = assay: Antiproliferative activity against human TK10 cells after 48 hrs by sulforhodamine B assay; conditions: TK-10, 48 h; summary of the method: as §2
# HOP-62 = assay: Antiproliferative activity against human HOP62 cells after 48 hrs by sulforhodamine B assay; conditions: HOP-62, 48 h; summary of the method: as §1
# [3] = read-out: pLC50 (the source's name) (converted)
structure (smiles),measurement,setting,value
O=C(CCCn1c(=O)c2sc3ccccc3c2n2nnc(-c3ccccc3)c12)NCCc1c[nH]cn1,GI50,SNB-19,1.7 µM
same,LC50,SNB-19,> 100 µM
same,TGI,SNB-19; read-out: pTGI (converted),5.01 µM
same,GI50,MCF7,1.45 µM
same,LC50,MCF7,6.46 µM
same,TGI,MCF7; read-out: pTGI (converted),3.09 µM
same,GI50,OVCAR-8,0.324 µM
same,LC50,OVCAR-8,> 100 µM
same,TGI,OVCAR-8; read-out: pTGI (converted),2.82 µM
same,GI50,NCI-H226,18.6 µM
same,LC50,NCI-H226,75.9 µM
same,TGI,NCI-H226; read-out: pTGI (converted),38 µM
same,GI50,HL-60,1.41 µM
same,CC50,HL-60; [3],> 100 µM
same,TGI,HL-60; read-out: pTGI (converted),6.31 µM
same,GI50,UACC-257,2.04 µM
same,LC50,UACC-257,> 100 µM
same,TGI,UACC-257; read-out: pTGI (converted),4.57 µM
same,GI50,[1],2.69 µM
same,LC50,[1],> 100 µM
same,TGI,[1]; read-out: pTGI (converted),8.71 µM
same,GI50,OVCAR-3,1.51 µM
same,LC50,OVCAR-3,6.61 µM
same,TGI,OVCAR-3; read-out: pTGI (converted),3.16 µM
same,GI50,NCI-H522,1.05 µM
same,LC50,NCI-H522,81.3 µM
same,TGI,NCI-H522; read-out: pTGI (converted),11.7 µM
same,GI50,SF-539,0.661 µM
same,LC50,SF-539,5.75 µM
same,TGI,SF-539; read-out: pTGI (converted),2.19 µM
same,GI50,OVCAR-4,1.74 µM
same,TGI,OVCAR-4; read-out: pTGI (converted),3.8 µM
same,LC50,PC-3,> 100 µM
same,TGI,PC-3; read-out: pTGI (converted),> 100 µM
same,GI50,[2],1.74 µM
same,TGI,[2]; read-out: pTGI (converted),4.07 µM
same,GI50,SN12C,0.269 µM
same,LC50,SN12C,5.13 µM
same,TGI,SN12C; read-out: pTGI (converted),1.86 µM
same,GI50,MDA-MB-468,1.7 µM
same,LC50,MDA-MB-468,7.94 µM
same,TGI,MDA-MB-468; read-out: pTGI (converted),3.72 µM
same,GI50,NCI-H23,2.95 µM
same,LC50,NCI-H23,> 100 µM
same,TGI,NCI-H23; read-out: pTGI (converted),11.7 µM
same,GI50,K562,0.437 µM
same,GI50,SF-268,1.78 µM
same,LC50,SF-268,7.76 µM
same,TGI,SF-268; read-out: pTGI (converted),3.72 µM
same,GI50,LOX IMVI,1.58 µM
same,CC50,LOX IMVI; [3],5.37 µM
same,TGI,LOX IMVI; read-out: pTGI (converted),2.95 µM
same,GI50,KM12,1.15 µM
same,TGI,KM12; read-out: pTGI (converted),2.82 µM
same,GI50,A498,1.55 µM
same,LC50,A498,5.75 µM
same,TGI,A498; read-out: pTGI (converted),3.02 µM
same,GI50,CAKI-1,0.182 µM
same,CC50,CAKI-1; [3],4.47 µM
same,TGI,CAKI-1; read-out: pTGI (converted),1.7 µM
same,GI50,M14,1.7 µM
same,TGI,M14; read-out: pTGI (converted),3.8 µM
same,GI50,NCI-H460,1.86 µM
same,LC50,NCI-H460,7.76 µM
same,TGI,NCI-H460; read-out: pTGI (converted),3.8 µM
same,GI50,ACHN,1.66 µM
same,LC50 (50% lethal concentration),ACHN,5.5 µM
same,TGI,ACHN; read-out: pTGI (converted),3.02 µM
same,GI50,U-251,1.05 µM
same,LC50,U-251,4.68 µM
same,TGI,U-251; read-out: pTGI (converted),2.24 µM
same,GI50,TK-10,2.14 µM
same,TGI,TK-10; read-out: pTGI (converted),3.98 µM
same,GI50,HOP-62,2.29 µM
same,LC50,HOP-62,> 100 µM
same,TGI,HOP-62; read-out: pTGI (converted),5.25 µM

# — ChEMBL document CHEMBL2346608, “New annelated thieno[2,3-e][1,2,3]triazolo[1,5-a]pyrimidines, with potent anticancer activity, designed through VLAK protocol” (2013)
